Sampled rows, rich in hits. Any-hit rate of the full collection: about 1.8%.
TbMetRS inhib – Trypanosoma brucei MetRS inhibition | hit rate 0.4% among 360,000 | purified T. brucei MetRS, ATP depletion, Kinase-Glo luminescence | inhibition, % at 11.9 µM;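 active = inhibition above a per-plate cutoff of the control wells' mean inhibition plus 3 SD, cut at about 5.5% in these data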;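 note: 0% = DMSO wells median and 100% = median of wells with control inhibitor compound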
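assay system = parasite MetRS enzyme | timing = 15 min preincubation, 2 h reaction, all 25 °C | evaluation = percent inhibition relative to median high and low control wells | medium = HEPES buffer containing pyrophosphatase, BSA, spermine, DTT | compound = single dose, 11.9 µM final nominal, 0.9% final DMSO | detection = Kinase-Glo luminescence, ATP depletion format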
APOBEC3A inh – inhibitors of human APOBEC3A DNA deaminase. P31941. recombinant A3A, FAM/TAMRA ssDNA deamination fluorescence. inhibition, % at 20 µM. hit rate 0.41% among 330,000. AID 493011;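 active = at least 40% inhibition at 20 µM here, with at most 30% in a related deaminase screen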;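 note: plate controls were A3A with DMSO for no effect and wells lacking A3A enzyme for full effect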
APOBEC3G inh – blocks human APOBEC3G single-stranded DNA deamination; recombinant A3G, ssDNA deamination FAM/TAMRA fluorescence; inhibition, % at 20 µM; hit rate 0.28% among 330,000;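 active = inhibition of at least 40% at 20 µM, with no more than 30% in the related APOBEC3A deaminase screen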;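 note: plate controls were DMSO wells with A3G for no effect and wells lacking A3G enzyme for full effect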
p-CIP stab down – p/CIP protein destabilization. Q05BA5. F442A p/CIP-EGFP cells, EGFP fluorescence, 16 h. decrease of EGFP signal, % at 10 µM. hit rate 0.01% among 290,000;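 active = EGFP signal decrease of at least 30% at 10 µM or well 3 SD below plate mean, unless failing retest; inactive = the rest, including hits failing retest or dose response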
PHOSPHO1 inh – blocks human PHOSPHO1 phosphatase activity; hit rate 1.1% among 290,000; Q8TCT1; inhibition, % at 13.3 µM; recombinant PHOSPHO1, absorbance phosphatase assay; in the data active = inhibition above about 60%
Target sequence (Q8TCT1 whole entry, looked up): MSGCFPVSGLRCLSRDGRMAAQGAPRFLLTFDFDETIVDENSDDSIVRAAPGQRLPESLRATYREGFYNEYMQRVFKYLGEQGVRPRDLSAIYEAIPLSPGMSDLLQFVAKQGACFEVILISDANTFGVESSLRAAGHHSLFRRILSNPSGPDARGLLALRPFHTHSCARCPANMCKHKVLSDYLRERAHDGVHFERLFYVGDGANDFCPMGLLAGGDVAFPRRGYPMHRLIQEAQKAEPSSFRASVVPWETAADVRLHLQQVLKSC
* hit, by the source's call; . = no result given.

SMILES	TbMetRS inhib	APOBEC3A inh	APOBEC3G inh	p-CIP stab down	PHOSPHO1 inh
CCOc1cccc2sc(Cl)nc12	2	2	-1	-6	43
CC1CCCC(C)N1C(=O)c1cc2ncc(CCCl)cn2n1 (stereo not given)	0	-3	-9	-2	-3
CCOC(=O)Cn1c(=S)[nH]c2c(oc3ccc(Cl)cc32)c1=O	0	-4	-6	-10	93*
CC(C)=C(NC(=O)c1ccccc1)C(=O)NCCc1nc2ccccc2[nH]1	0	-4	-6	-4	64*
CC1CCCN(c2nc3ccccc3nc2C(C#N)S(=O)(=O)c2cccs2)C1 (stereo not given)	1	-1	-1	0	102*
N#CC1=C(S)N=C(N)C(c2nc(-c3ccccc3)cs2)C12CCCCC2 (stereo not given)	0	-5	-5	-9	64*
COc1ccc(-n2c(COc3ccccc3)nnc2SCC(N)=O)cc1	0	0	-2	-5	72*
Cc1cnc(-c2nc3ccccc3n2C(C(=O)NC(C)(C)C)c2cc3ccccc3o2)cn1 (stereo not given)	0	.	.	.	.
CCN(C(=O)c1ccc(C)c(Br)c1)c1ccccc1	0	-6	-7	3	-1
O=C(OCC(=O)N1CCN(C(=O)c2ccco2)CC1)c1cc(-c2ccc(F)cc2)nc2ccccc12	-1	0	-1	1	-5
Cc1cc(C(=O)CSc2nnc(-c3cccnc3)n2-c2ccccc2)c(C)n1CC1CCCO1 (stereo not given)	0	-4	-6	-6	74*
S=C(Nc1cccnc1)NC1CCCCCCC1	0	-3	-8	1	-15
CN(C)C(=S)SCC(=O)NCc1ccc(F)cc1	-2	-4	-8	-9	36
COc1ccc(-c2cc(C(=O)N3CCN(c4cccc(C)c4C)CC3)c3ccccc3n2)cc1OC	0	-4	-7	.	.
COc1ccc(CCNC(=O)COC(=O)c2cc(S(=O)(=O)NCc3ccccc3)ccc2O)cc1OC	-1	11	-2	6	24
O=C(NCc1n[nH]c(=S)n1-c1ccc(Cl)c(Cl)c1)c1ccc(S(=O)(=O)N2CCOCC2)cc1	0	0	-3	-1	-31
COc1cc(C2C(C#N)=C(N)Oc3cc(O)ccc32)cc(OC)c1OC (stereo not given)	0	-4	-3	-10	33
CCCn1c(=O)c2sccc2n2c(CCCC(=O)NCc3cccnc3)nnc12	0	-2	0	-3	21
COC(=O)c1ccc(N(C(=O)CNC(=O)c2ccco2)C(C(=O)NCC2CCCO2)c2ccc(OC)c(OC)c2)cc1 (stereo not given)	0	-2	-8	3	0
Cc1nc(NC(C)C(=O)O)c2nc(C)oc2n1 (stereo not given)	-1	-2	-3	5	62*
CCn1c(O)c(C=Nc2ccccc2)oc1=S	-1	16	3	9	103*
CCCCSc1nnc(-c2ccc(NC(=O)CCc3ccccc3)cc2)n1C	-1	0	-2	-4	5
C=CCSc1nc2sc3c(c2c(=O)n1CC)CCc1ccccc1-3	-1	-5	-2	0	87*
CO/N=C/c1ccc(N2CCN(C(=O)c3ccc(C)cc3)CC2)c([N+](=O)[O-])c1	16*	-1	-2	-4	16
Cc1cc(C(=O)CSc2nnc(-c3ccccc3)n2-c2ccccc2)c(C)n1-c1ncn[nH]1	-2	-2	-6	-8	75*
SMILES	TbMetRS inhib	APOBEC3A inh	APOBEC3G inh	p-CIP stab down	PHOSPHO1 inh
Cc1ccccc1/C=N/Nc1nc2ccccc2[nH]1	2	-2	-6	4	-3
COc1ccc(NC(=O)CN(C)S(=O)(=O)c2ccc3[nH]c(=O)oc3c2)cc1	0	-6	-6	-5	63*
O=C(Nc1nnc(C2=COCCO2)o1)c1cccc([N+](=O)[O-])c1	0	1	-2	-4	8
CCCN(CCC)S(=O)(=O)c1cccc(-c2csc(C)n2)c1	0	-2	-5	-9	16
O=C(CSc1nnc(C2CC2)n1C1CC1)c1cc(F)ccc1F	0	1	-2	.	.
CCN1CCc2c(sc(N)c2C#N)C1	-1	7	16	-4	17
CC(C)NC(=O)c1sc2nc3c(c(-c4cccs4)c2c1N)CN(C)CC3	-1	-2	0	-5	63*
CCOC(=O)c1ccc2c(c1)C1C=CCC1C(C(=O)O)N2 (stereo not given)	.	98	88	-22	7

Assay outcomes: PubChem, several laboratories
